Data from ChEMBL document CHEMBL1149132, “Structure-activity study of the ORL1 antagonist Ac-Arg-D-Cha-Qaa-D-Arg-D-p-ClPhe-NH2” (J Med Chem, 2004).

Tests used:
Assay type in all cases: cell-based
Mu-type opioid receptor = Mu-type opioid receptor (Homo sapiens, UniProt P35372); assay: Binding affinity against human Opioid receptor mu 1 (hMOR) was determined using [3H]diprenorphine in vitro transfected to COS-1 cells
Method in brief: (§1)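 Competition binding with [3H]diprenorphine on membrane homogenates of COS-1 cells transiently transfected with human MOR or human DOR. Ki given as mean ± SEM from two or more separate experiments done in duplicate.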

[1] = biological target: Delta-type opioid receptor (Homo sapiens, UniProt P41143); assay: Binding affinity against human opioid receptor delta 1 was determined using [3H]diprenorphine in vitro transfected to COS-1 cells; method in brief: as §1
Delta-type opioid receptor, sequence (P41143 whole entry): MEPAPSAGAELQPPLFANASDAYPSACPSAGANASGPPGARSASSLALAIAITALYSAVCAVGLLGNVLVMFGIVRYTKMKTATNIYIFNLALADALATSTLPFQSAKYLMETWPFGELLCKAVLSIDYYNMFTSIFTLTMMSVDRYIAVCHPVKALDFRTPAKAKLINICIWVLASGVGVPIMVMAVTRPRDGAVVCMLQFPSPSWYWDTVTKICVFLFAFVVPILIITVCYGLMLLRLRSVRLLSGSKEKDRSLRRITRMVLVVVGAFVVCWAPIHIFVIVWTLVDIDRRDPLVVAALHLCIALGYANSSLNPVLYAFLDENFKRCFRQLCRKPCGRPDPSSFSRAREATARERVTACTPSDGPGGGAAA

Nociceptin receptor = Nociceptin receptor (Homo sapiens, UniProt P41146); assay: Binding affinity against human opioid receptor like 1 (hORL) was determined using [leucyl-3H]nociceptin in vitro in CHO cells
Nociceptin receptor, sequence (P41146 whole entry): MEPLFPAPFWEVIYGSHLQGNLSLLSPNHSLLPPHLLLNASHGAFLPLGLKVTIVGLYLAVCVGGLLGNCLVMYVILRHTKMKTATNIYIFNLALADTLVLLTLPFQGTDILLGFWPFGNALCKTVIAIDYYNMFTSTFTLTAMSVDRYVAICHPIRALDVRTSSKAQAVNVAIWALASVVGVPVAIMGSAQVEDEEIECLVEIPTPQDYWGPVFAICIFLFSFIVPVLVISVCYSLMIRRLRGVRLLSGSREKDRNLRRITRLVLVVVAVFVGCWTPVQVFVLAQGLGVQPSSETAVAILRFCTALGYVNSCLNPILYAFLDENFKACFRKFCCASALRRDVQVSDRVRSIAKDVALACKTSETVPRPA
Method in brief: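 Displacement of [leucyl-3H]nociceptin from membrane homogenates of CHO cells stably expressing recombinant human ORL1. Ki values are means ± SEM of two or more independent experiments, each in duplicate.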

[2] = biological target: Kappa-type opioid receptor (Homo sapiens, UniProt P41145); assay: Binding affinity against human Opioid receptor kappa 1 (hKOR) was determined using [3H]diprenorphine in vitro in CHO cells
Kappa-type opioid receptor, sequence (P41145 whole entry): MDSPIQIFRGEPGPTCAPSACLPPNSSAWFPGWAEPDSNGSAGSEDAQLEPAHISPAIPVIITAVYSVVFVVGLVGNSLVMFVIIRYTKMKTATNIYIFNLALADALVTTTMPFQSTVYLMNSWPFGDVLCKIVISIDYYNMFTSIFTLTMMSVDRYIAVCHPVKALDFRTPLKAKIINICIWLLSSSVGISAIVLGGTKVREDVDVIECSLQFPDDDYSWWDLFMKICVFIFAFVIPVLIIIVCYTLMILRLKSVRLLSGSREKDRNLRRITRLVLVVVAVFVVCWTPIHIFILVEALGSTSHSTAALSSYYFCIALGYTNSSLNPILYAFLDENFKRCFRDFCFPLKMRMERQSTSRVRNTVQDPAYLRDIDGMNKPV
Method in brief: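 Competition binding with [3H]diprenorphine on membrane homogenates of CHO cells stably expressing recombinant human KOR. Ki reported as mean ± SEM of two or more separate experiments, each run in duplicate.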

Mu-type opioid receptor, sequence (P35372 whole entry): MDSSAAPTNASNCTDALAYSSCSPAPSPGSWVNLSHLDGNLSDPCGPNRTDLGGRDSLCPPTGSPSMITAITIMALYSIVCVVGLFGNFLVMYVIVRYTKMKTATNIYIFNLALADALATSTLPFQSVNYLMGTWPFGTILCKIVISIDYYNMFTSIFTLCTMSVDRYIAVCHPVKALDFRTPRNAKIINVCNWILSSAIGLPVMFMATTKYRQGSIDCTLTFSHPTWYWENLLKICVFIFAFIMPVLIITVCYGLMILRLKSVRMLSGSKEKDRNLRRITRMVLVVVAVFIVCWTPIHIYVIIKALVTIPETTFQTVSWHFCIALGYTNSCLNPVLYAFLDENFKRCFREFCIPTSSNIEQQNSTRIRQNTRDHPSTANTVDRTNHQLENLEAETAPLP

SMILES	Ki (Mu-type opioid receptor)	Ki [1]	Ki (Nociceptin receptor)	Ki [2]
CC(=O)N[C@@H](CCCN=C(N)N)C(=O)N[C@H](CC1CCCCC1)C(=O)N[C@H]1CC[C@@H]2SC[C@@H](C(=O)N[C@H](CCCN=C(N)N)C(=O)NC(Cc3ccc(Cl)cc3)C(N)=O)N2C1=O (stereo not given in full)	53 nM	222 nM	34 nM	78 nM
CC(=O)N[C@@H](CCCN=C(N)N)C(=O)N[C@H](CC1CCCCC1)C(=O)N[C@H]1CC[C@H]2CCC[C@@H](C(=O)N[C@H](CCCNC(N)=O)C(N)=O)N2C1=O	> 5000 nM	> 5000 nM	> 5000 nM	> 5000 nM
CC(=O)N[C@@H](CCCNC(N)=O)C(=O)N[C@H](CC1CCCCC1)C(=O)N[C@H]1CC[C@H]2CCC[C@@H](C(=O)N[C@H](CCCN=C(N)N)C(=O)N[C@H](Cc3ccc(Cl)cc3)C(N)=O)N2C1=O	2560 nM	> 5000 nM	72 nM	4270 nM
CC(=O)N[C@@H](CCCN=C(N)N)C(=O)N[C@H](CC1CCCCC1)C(=O)N[C@H]1CC[C@H]2CCC[C@@H](C(=O)N[C@H](CCCNC(N)=O)C(=O)N[C@H](Cc3ccc(Cl)cc3)C(N)=O)N2C1=O	> 5000 nM	> 5000 nM	> 5000 nM	> 5000 nM
CC(=O)N[C@@H](CCCN=C(N)N)C(=O)N[C@H](CC1CCCCC1)C(=O)N[C@H]1CC[C@H]2CCC[C@@H](C(=O)N[C@H](CCCN=C(N)N)C(=O)N[C@H](Cc3ccc(Cl)cc3)C(N)=O)N2C1=O	90 nM	> 5000 nM	27 nM	105 nM
